Source: publication PMC6828636 (European Journal of Drug Metabolism and Pharmacokinetics, 2019)

Legend:
[1] = molecular target: P-gp (Homo sapiens, UniProt P08183); experiment: P-gp inhibition in Caco-2 cells; format: in vitro ADME
Method in brief: (§1)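 Efflux transporter inhibition in Caco-2 monolayers. Test compound at 0.25–60 μM. Probe/reference-inhibitor pairs were digoxin/cyclosporin A (P-gp) and cladribine/Ko143 (BCRP). Probe transport was measured with and without test compound, and IC50 was derived from that inhibition.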

[2] = molecular target: T1, BCRP (Homo sapiens, UniProt Q9UNQ0); experiment: BCRP inhibition in Caco-2 cells; format: in vitro ADME
T1 sequence (Q9UNQ0 1-655): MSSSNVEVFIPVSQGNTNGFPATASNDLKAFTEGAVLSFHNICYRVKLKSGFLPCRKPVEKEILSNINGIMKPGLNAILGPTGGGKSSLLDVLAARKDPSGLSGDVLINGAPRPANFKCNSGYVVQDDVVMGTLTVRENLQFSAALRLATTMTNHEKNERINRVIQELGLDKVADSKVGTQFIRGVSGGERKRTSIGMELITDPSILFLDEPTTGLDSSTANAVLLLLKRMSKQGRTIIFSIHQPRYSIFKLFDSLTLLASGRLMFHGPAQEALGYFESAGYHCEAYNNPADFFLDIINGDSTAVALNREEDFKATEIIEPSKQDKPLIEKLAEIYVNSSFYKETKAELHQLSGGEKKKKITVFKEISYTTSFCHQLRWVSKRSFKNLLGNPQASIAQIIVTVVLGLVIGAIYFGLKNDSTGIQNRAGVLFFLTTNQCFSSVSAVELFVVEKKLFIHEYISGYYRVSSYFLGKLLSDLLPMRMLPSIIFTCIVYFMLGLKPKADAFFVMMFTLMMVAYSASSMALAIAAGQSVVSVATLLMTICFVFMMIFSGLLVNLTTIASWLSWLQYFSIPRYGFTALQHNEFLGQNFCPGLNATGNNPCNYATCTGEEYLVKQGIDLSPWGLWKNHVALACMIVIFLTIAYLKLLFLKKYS
Method in brief: as §1

[3] = molecular target: OATP2B1 (Homo sapiens, UniProt O94956); experiment: OATP2B1 uptake inhibition in transfected HEK cells; format: in vitro ADME
Chain of OATP2B1 (O94956 whole entry): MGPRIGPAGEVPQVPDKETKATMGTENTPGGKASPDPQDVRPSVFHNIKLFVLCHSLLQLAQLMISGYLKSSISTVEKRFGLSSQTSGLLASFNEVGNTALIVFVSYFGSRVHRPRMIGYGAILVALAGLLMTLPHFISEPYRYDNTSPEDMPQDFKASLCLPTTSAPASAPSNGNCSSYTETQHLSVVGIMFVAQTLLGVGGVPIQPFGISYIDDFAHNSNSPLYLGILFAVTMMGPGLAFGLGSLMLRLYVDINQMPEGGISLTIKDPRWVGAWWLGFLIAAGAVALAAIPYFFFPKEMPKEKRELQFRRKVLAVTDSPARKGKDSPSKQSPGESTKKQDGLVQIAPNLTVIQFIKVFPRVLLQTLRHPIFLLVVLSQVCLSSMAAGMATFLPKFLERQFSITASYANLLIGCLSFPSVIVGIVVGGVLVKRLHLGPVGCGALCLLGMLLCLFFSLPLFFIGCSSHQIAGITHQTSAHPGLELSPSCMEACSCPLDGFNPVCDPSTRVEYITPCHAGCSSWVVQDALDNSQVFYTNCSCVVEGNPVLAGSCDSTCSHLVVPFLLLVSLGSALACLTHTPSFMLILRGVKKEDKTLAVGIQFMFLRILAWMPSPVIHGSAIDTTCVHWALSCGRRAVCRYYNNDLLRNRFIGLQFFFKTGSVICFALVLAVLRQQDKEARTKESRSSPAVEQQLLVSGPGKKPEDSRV
Method in brief: (§2)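 HEK cells overexpressing NTCP, OAT1, OAT3, OATP2B1, OCT1 or OCT2 were incubated with probe substrate. Pairs were estrone 3-sulfate/cyclosporin A (NTCP), PAH/probenecid (OAT1), furosemide/probenecid (OAT3), estrone 3-sulfate/glibenclamide (OATP2B1), 3H-MPP+/decynium 22 (OCT1) and 3H-MPP+/imipramine (OCT2). IC50 was determined with and without test compound, at ≤50 µM for the parent and ≤10 µM for the metabolite.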

[4] = molecular target: NTCP (Homo sapiens, UniProt Q14973); experiment: NTCP uptake inhibition in transfected HEK cells; format: in vitro ADME
Chain of NTCP (Q14973 whole entry): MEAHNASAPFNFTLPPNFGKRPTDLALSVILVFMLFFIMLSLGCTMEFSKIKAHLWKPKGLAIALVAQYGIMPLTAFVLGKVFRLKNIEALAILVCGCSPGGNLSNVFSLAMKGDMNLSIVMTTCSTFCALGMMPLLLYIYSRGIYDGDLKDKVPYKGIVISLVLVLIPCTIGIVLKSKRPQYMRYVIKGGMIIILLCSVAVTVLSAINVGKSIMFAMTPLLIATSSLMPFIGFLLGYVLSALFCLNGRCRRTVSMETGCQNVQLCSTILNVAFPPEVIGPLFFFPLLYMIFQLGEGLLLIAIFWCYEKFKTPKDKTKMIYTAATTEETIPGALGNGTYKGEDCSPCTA
Method in brief: as §2

[5] = system: P-gp and BCRP; experiment: Efflux in wildtype Caco-2 cells; format: in vitro ADME; conditions: human
Method in brief: (§3)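 Bidirectional transport was measured in wildtype Caco-2 cells and in proprietary derivatives with reduced BCRP (CPT-B1) or P-gp (CPT-P1) expression. Test compound was used at 0.5, 2 and 10 μM in wildtype cells and at 2 μM in the reduced-expression lines. Probe substrates served as positive controls and reference inhibitors as negative controls. Efflux ratios were calculated.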

[6] = molecular target: T1, BCRP; experiment: Efflux in CPT-B1 cells; format: in vitro ADME; conditions: Caco-2
Method in brief: as §3

[7] = Phase I study: darolutamide effect on rosuvastatin pharmacokinetics; format: in vivo, human; conditions: darolutamide 600 mg BID with single dose rosuvastatin 5 mg
[8] = system: CYP3A4; conditions: healthy volunteers; ref data on file; cited from earlier work
[9] = molecular target: T2, UGT1A1 (Homo sapiens, UniProt P22309); experiment: UGT1A1 inhibition in human liver microsomes; format: in vitro ADME; conditions: read-out: Ki, UGT1A1
T2 sequence (P22309 26-533): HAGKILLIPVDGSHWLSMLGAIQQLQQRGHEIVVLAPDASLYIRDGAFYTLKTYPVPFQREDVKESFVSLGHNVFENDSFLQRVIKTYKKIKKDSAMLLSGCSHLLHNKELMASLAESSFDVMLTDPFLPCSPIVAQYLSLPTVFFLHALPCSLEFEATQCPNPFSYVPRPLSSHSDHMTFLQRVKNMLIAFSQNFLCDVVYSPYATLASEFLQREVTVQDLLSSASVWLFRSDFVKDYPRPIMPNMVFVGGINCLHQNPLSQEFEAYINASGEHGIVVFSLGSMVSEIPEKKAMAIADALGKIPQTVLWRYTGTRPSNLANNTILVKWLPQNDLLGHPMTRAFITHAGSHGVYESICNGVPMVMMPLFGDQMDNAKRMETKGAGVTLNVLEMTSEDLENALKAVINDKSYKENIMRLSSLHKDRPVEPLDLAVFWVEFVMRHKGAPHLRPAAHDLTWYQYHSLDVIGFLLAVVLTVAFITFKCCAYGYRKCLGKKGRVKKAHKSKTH
Method in brief: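 Glucuronidation of UGT-selective substrates was measured in human liver microsomes with and without test compound, using a rank-order approach. Standard inhibitors for each isoform were incubated in parallel as positive controls.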

[10] = system: CYP1A2; format: in vitro ADME; conditions: primary human hepatocytes, three donors, 3 days dosing, 0.005–10 mg/l
[11] = molecular target: T1, BCRP; experiment: Efflux in BCRP-MDCK cells; format: in vitro ADME; conditions: reduced in the presence of BCRP-specific inhibitor Ko143

Chain of P-gp (P08183 whole entry): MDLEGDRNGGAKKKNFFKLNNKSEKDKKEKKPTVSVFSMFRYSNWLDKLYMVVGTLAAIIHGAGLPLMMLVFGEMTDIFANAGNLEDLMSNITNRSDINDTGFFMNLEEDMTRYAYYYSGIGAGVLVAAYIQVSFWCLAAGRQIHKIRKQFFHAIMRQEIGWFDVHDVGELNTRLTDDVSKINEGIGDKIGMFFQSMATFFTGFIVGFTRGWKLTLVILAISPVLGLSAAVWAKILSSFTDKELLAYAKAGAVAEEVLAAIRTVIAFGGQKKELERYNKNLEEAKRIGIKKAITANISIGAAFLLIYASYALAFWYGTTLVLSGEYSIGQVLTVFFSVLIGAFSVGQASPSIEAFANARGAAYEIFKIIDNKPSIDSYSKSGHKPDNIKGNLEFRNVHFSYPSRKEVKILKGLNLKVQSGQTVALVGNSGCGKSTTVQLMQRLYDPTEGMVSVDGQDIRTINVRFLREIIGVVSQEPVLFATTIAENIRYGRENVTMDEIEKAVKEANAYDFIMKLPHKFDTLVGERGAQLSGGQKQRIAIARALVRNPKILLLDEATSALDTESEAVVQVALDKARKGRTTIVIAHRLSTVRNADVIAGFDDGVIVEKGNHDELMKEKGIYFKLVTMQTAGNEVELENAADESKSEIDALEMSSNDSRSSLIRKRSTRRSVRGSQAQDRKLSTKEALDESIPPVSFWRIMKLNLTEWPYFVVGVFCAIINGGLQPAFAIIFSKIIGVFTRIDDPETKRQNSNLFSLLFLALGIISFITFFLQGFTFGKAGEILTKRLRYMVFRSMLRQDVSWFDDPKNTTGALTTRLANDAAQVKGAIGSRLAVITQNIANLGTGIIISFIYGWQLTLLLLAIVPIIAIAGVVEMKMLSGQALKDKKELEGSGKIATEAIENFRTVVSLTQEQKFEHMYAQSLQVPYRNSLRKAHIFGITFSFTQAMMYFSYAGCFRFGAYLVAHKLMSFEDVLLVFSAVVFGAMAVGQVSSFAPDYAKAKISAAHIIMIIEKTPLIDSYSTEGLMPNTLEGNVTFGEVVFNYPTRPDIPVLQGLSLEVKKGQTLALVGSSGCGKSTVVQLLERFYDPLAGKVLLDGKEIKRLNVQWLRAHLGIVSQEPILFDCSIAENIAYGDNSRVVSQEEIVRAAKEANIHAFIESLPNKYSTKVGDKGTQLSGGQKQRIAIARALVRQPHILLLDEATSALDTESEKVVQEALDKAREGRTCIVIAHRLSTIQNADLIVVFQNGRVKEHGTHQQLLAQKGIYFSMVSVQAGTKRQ

Row | SMILES | IC50 [1] [µM] | IC50 [2] [µM] | IC50 [3] [µM] | IC50 [4] [µM] | efflux ratio at 0.5 μM [5] | efflux ratio at 2 μM [5] | efflux ratio at 10 μM [5] | efflux ratio at 2 μM [6] | effect of rosuvastatin on darolutamide exposure [7] | share of clearance attributed to CYP3A4 metabolism [8] [%] | Ki [9] [µM] | maximal fold induction of CYP1A2 [10] [fold] | efflux ratio [11]
1 | CC(O)c1cc(C(=O)N[C@@H](C)Cn2ccc(-c3ccc(C#N)c(Cl)c3)n2)[nH]n1 (stereo partly shown) [Darolutamide, darolutamide] | 16.4 | 1.3 | > 50 | > 50 | 78 | 98 | 14 | 36 | no clinically relevant effects | 30 |  |  | 
2 | CC(=O)c1cc(C(=O)N[C@@H](C)Cn2ccc(-c3ccc(C#N)c(Cl)c3)n2)[nH]n1 [Keto-darolutamide, keto-darolutamide] |  |  |  |  |  |  |  |  |  |  | 8.13 | < 2 | > 2
